From ChEMBL document CHEMBL1123777 (J Med Chem, 1987)

What was measured:
D(2) dopamine receptor = D(2) dopamine receptor (Bos taurus, UniProt P20288); test: Displacement of [3H]spiroperidol from homogenized bovine pituitary Dopamine receptor D2
D(1A) dopamine receptor [1] = molecular target: T1, D(1A) dopamine receptor (Rattus norvegicus, UniProt P18901); test: Dopamine receptor D1 agonist efficacy was measured with stimulation of dopamine-sensitive rat adenylate cyclase in caudate membranes; NS means not significant.; format: functional, cell membranes, Membrane
Oryctolagus cuniculus = species: Oryctolagus cuniculus; test: Ability to relax the electrically stimulated rabbit ear artery was determined; format: functional
Method in brief: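 Isolated, perfused rabbit ear artery under electrical stimulation; inhibition of the neurogenic response taken as the D-2 agonist read-out. Concentration–response curves were also run in the presence of (S)-sulpiride at several nM concentrations. Points are mean ± SEM of at least four experiments.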

[2] = molecular target: D(1A) dopamine receptor (Rattus norvegicus) (UniProt P18901); settings: Striatum
D(1A) dopamine receptor [3] = molecular target: T1, D(1A) dopamine receptor; test: Dopamine receptor D1 agonist efficacy was measured with stimulation of dopamine-sensitive rat adenylate cyclase in caudate membranes. Partial agonist, maximum effect 60% of dopamine maximum effect.; format: functional, cell membranes, Membrane
D(1A) dopamine receptor [4] = molecular target: T1, D(1A) dopamine receptor; test: Dopamine receptor D1 agonist efficacy was measured with stimulation of dopamine-sensitive rat adenylate cyclase in caudate membranes. Partial agonist, maximum effect 59% of dopamine maximum effect; format: functional, cell membranes, Membrane
[5] = molecular target: D(1A) dopamine receptor (Rattus norvegicus) (UniProt P18901); settings: Striatum; remark: listed apart in the source
D(1A) dopamine receptor [6] = molecular target: T1, D(1A) dopamine receptor; test: Dopamine D1 agonist efficacy was measured with stimulation of dopamine-sensitive rat adenylate cyclase in caudate membranes; format: functional, cell membranes, Membrane
D(1A) dopamine receptor [7] = molecular target: T1, D(1A) dopamine receptor; test: Dopamine receptor D1 agonist efficacy was measured with stimulation of dopamine-sensitive rat adenylate cyclase in caudate membranes; format: functional, cell membranes, Membrane

Chain of D(2) dopamine receptor (P20288 whole entry): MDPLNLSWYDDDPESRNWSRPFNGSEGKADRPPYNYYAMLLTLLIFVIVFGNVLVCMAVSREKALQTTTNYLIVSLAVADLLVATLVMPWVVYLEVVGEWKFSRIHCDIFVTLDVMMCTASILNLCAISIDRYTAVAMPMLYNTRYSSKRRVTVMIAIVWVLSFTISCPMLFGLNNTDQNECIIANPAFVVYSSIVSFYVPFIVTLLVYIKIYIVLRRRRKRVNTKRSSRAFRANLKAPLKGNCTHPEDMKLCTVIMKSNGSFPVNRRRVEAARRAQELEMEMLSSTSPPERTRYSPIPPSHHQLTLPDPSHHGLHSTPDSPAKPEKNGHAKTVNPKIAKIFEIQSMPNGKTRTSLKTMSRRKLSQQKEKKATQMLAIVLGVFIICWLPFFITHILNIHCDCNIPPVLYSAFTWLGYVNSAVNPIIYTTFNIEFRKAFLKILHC
Chain of D(1A) dopamine receptor (Rattus norvegicus) (P18901 whole entry): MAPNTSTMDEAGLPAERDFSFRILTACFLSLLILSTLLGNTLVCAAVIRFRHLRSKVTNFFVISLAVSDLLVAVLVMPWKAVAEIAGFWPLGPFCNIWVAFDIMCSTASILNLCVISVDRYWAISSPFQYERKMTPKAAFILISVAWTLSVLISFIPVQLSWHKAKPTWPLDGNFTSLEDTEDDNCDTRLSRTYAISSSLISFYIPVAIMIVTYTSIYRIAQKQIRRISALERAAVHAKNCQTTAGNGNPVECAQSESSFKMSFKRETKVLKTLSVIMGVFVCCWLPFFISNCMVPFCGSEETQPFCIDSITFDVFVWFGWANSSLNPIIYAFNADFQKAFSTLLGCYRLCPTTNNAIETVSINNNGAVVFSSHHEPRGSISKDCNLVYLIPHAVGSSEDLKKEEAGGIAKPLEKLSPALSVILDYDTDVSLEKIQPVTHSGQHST
T1 sequence (P18901 whole entry): as above

Compound | IC50 (D(2) dopamine receptor) | EC50 (Oryctolagus cuniculus) | also measured
CCCN(CCC)CCc1ccc(O)c2c1C(=O)C(=O)N2 | 560 nM | 7 nM | EC50 (D(1A) dopamine receptor [1]): Not Active
NCCc1ccc(O)c2nc(O)sc12 | 2000 nM | 30 nM | K bind [2]: 9 nM; EC50 (D(1A) dopamine receptor [3]): 295 nM
CCCN(CCC)CCc1ccc(O)c2nc(O)oc12 | 1200 nM | 8 nM | 
NCCc1ccc(O)c2c1CC(=O)N2 | 4850 nM |  | EC50 (D(1A) dopamine receptor [4]): 4.65 µM; K bind [5]: 700 nM
NCCc1ccc(O)c(O)c1 [DOPAMINE] |  | 76 nM | 
CCCN(CCC)CCc1ccc(O)c2nc(O)sc12 | 49 nM | 0.028 nM | 
CCCN(CCC)CCc1ccc(O)c2[nH]c(O)nc12 | 1000 nM | 9 nM | 
CCCN(CCC)CCc1ccc(O)c2c1CC(=O)N2 [SKF-89124A] | 530 nM | 1.8 nM | EC50 (D(1A) dopamine receptor [6]): 20 µM
NCCc1cccc2nc(O)sc12 | > 10000 nM | 1000 nM | EC50 (D(1A) dopamine receptor [1]): Not Active
CCCN(CCC)CCc1ccc(O)c(O)c1 |  | 80 nM | EC50 (D(1A) dopamine receptor [7]): 12.5 µM
Oc1ccc(C2CNCCc3c2cc(O)c(O)c3Cl)cc1 (configuration not stated) [FENOLDOPAM] |  | 1200 nM | K bind [5]: 3 nM
CCCN(CCC)CCc1cccc2nc(O)sc12 | 1000 nM | 28 nM | 
CNCCc1ccc(O)c2nc(O)sc12 |  | 6 nM | 
CCCN(CCC)CCc1cccc2c1CC(=O)N2 [ROPINIROLE] | 6810 nM |  | 
CCCN(CCC)CCc1c(Cl)cc(O)c2nc(O)sc12 |  | 50 nM | 
